RORA act – RORA (human) activation | P35398 | CHO-K1 Gal4-RORA LBD luciferase reporter, luminescence; percent increase over mock-subtracted basal signal | activation, % at 10 µM | 65,000 compounds, 1.5% hits | AID 560;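 active means activation above the mean of all tested compounds plus 3 SD, cut at about 49% in these data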;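 further: 0% = DMSO-treated RORA cells and 100% = added signal equal to DMSO minus mock-transfected cells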
Jurkat viability – cytotoxic compounds reducing Jurkat cell viability. 56,000 compounds, 1.2% hits. Jurkat E6.1 viability, ATP luminescence, 48 h. inhibition, % at 4 µM. AID 463;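 active means inhibition above the mean inhibition of all tested compounds plus 3 SD, cut at about 28% in these data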
SF1 activator – SF-1 (human) activation; AID 522; 65,000 compounds, 1.9% hits; activation, % at 10 µM; CHO-K1 Gal4-SF-1 LBD luciferase reporter; % increase over DMSO SF-1-specific signal; Q13285;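 active means activation above the mean activation of all tested compounds plus 3 SD, cut at about 50% in these data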
Target sequence (Q13285 whole entry, looked up, the tested form may be a part): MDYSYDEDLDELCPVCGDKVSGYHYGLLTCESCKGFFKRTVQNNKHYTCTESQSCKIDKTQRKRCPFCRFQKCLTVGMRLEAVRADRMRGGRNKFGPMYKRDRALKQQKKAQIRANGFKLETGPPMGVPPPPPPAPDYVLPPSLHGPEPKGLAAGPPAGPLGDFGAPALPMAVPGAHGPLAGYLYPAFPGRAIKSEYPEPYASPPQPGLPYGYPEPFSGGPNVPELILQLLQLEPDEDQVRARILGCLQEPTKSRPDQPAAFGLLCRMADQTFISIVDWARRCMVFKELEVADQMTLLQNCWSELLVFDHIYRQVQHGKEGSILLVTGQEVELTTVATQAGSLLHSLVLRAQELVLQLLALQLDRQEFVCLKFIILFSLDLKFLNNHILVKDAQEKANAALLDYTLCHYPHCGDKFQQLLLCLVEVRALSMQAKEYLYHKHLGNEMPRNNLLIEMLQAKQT
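Test system: transient Gal4-SF-1 LBD reporter, CHO-K1; Amount: 4,000 CHO-K1 cells per well; Doses: 10 µM only; Timing: compound exposure 20 h at 37 °C; Signal: luciferase light emission; Read-out basis: percent activation relative to DMSO median and mock-transfected background; Control set: DMSO negative control and −SF1 background wells; Replicates: one test per compound.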
HEK293 NFkB inh – lowers PMA/ionomycin-induced NF-kB signal in HEK293 cells; inhibition, % at 3 µM; 62,000 compounds, 0.21% hits; HEK-293 NF-kB luciferase reporter, luminescence;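 active means inhibition above the mean of all tested compounds plus 3 SD, cut at about 40% in these data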;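 further: 0% = stimulated DMSO wells and 100% = 10 µM reference inhibitor 5653914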
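Material: HEK-293 cells with stable firefly luciferase reporter driven by four HIV NF-kB elements / Also added: PMA plus ionomycin mix as NF-kB-activating stimulus / Compound dosing: 3 µM once, 0.30% DMSO / Times: 1 h pretreatment, 16 h stimulation, 37 °C / Signal: luminescence / Evaluation: per-plate % inhibition versus controls / Benchmarks: DMSO and 10 µM reference inhibitor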
* marks the source's active call; other numbers are inactive results; x = no result given. An excerpt weighted towards active compounds, which were near 3.9% of everything screened.

SMILES	RORA act	Jurkat viability	SF1 activator	HEK293 NFkB inh
COc1ccccc1NC(=O)Nc1nnc(C(C)C)s1	44.0	x	52.9*	x
O=C(Nc1cccc(Br)c1)c1cc2ccccc2o1	71.0*	4.0	46.3	-33.1
Cc1ccc2c(c1)N(CCCC(=O)NCCCN1CCCC1=O)C(=O)CO2	-9.1	-11.1	-4.5	8.5
O=C(c1cc(-c2ccccc2)nc2ccccc12)N1CCN(c2ccccn2)CC1	1.1	-4.2	6.3	15.1
O=C(Nc1ccc(NC(=O)C23CC4CC(CC(C4)C2)C3)cn1)c1ccco1	28.1	0.4	89.9*	-59.2
Cc1cc(C)n2cc(CSCc3ccco3)nc2n1	9.7	2.9	11.7	12.5
COc1c(C)cccc1C(=O)Nc1ccc(N2CCN(S(C)(=O)=O)CC2)cc1	46.5	-8.0	106.8*	-9.7
C=CCNS(=O)(=O)c1ccc(OCC(=O)OC)cc1	-1.5	10.6	-4.3	3.3
Cn1c(-c2ccccc2)cc2c3no[n+]([O-])c3ccc21	-66.3	78.0*	-73.0	17.8
COCCCn1cnc2c(c1=O)c1nc3ccccc3nc1n2CCc1ccccc1	18.4	x	-11.2	x
CN(C)c1ccc(-c2nn3c(-c4ccccc4Cl)nnc3s2)cc1	-11.6	82.2*	8.5	34.5
COc1ccc2nc(/N=C\N(C)C)sc2c1	42.0	0.1	10.6	-6.0
Cn1c(-c2ccc3ccccc3n2)nc2cnccc21	54.6*	7.9	64.7*	-25.5
Cc1cc(-c2ccccc2)nc(N2CCC(C(=O)NC(C)C)CC2)n1	66.6*	-0.9	96.8*	-38.3
Cc1noc(C)c1CSc1nnc2n(-c3ccccc3)c(=O)c3ccccc3n12	-15.9	-3.4	-12.4	10.9
CCOC(=O)c1c(CN2CCCCC2)oc2ccc(O)cc12	31.6	-1.7	8.8	1.6
c1ccc(CCc2nc(-c3ccccn3)no2)cc1	53.7*	-9.0	34.9	-20.2
N#C/C(C(=O)c1ccccc1)=C1/CCCCCN1	35.0	-5.6	60.7*	-41.3
COC(=O)C1=C(N)Oc2cc(N(C)C)ccc2C1c1ccccc1OC (stereo unspecified)	49.2*	74.9*	11.2	27.7
O=C(Nc1ccc(NC(=O)c2ccco2)nc1)c1ccccn1	26.9	x	51.5*	-21.4
O=C(Cc1ccccc1)Nc1ccc(NC(=O)c2ccco2)nc1	17.1	-2.7	59.3*	-7.7
CC(Sc1ccccn1)C(=O)Nc1ccccc1 (stereo unspecified)	33.7	2.9	57.1*	-4.4
CCOC(=O)c1cnn(-c2ccccn2)c1N	53.0*	4.8	34.9	-6.6
O=C(Nc1ccccc1)N1CCC(c2nc(-c3ccc(S(=O)(=O)N4CCOCC4)cc3)no2)CC1	-12.4	32.9*	3.6	7.7
O=C(Nc1nc(-c2ccc(S(=O)(=O)N3CCCC3)cc2)cs1)c1ccco1	27.6	6.0	3.4	0.3
SMILES	RORA act	Jurkat viability	SF1 activator	HEK293 NFkB inh
COc1ccccc1-c1nnc2sc(-c3cc4ccccc4o3)nn12	2.3	86.7*	-17.3	25.4
Cc1csc2ncc(C(=O)Nc3ccccc3F)c(=O)n12	39.6	1.1	49.7*	-7.5
O=C(C1CCC1)N1CCc2cc(S(=O)(=O)NCCN3CCN(c4ccccc4F)CC3)ccc21	-0.8	4.8	-32.0	-4.8
CCn1c(N)nc2ccccc21	9.7	-5.9	19.3	4.9
COC(=O)CCC(=O)Nc1ccc(Br)cc1	8.6	6.5	-0.9	-8.5
COc1ccc2c(c1OC)C(=O)N1c3ccccc3C(=O)N(c3ccccc3F)C21 (stereo unspecified)	-24.6	x	15.0	x
O=C(c1cccs1)N1CCC(c2nc(-c3ccc(S(=O)(=O)N4CCOCC4)cc3)no2)CC1	2.4	-5.6	3.8	7.8
Nc1nc(-c2ccc3c(c2)CCCC3)cs1	75.6*	x	37.0	-33.5
COc1c(C)cccc1C(=O)Nc1ccc(CN2CCOCC2)cc1	37.0	0.4	62.2*	-17.4
CC(C)OC(=O)c1c2nc3ccccc3nc2n2c1[nH]c(=O)c1ccccc12	27.4	x	-8.1	x
Cc1cccc2nc(CSCc3ccco3)cn12	45.8	-5.4	55.3*	-22.2
O=C(Nc1nc(-c2ccccc2)ns1)c1cccs1	34.1	9.6	75.5*	-6.8
Cc1ccsc1C(=O)OCC(=O)NCC1CCCO1 (stereo unspecified)	22.1	-0.1	4.5	9.5
Cc1ccc2c(c1)nnn2C1CCN(C(=O)C2CCCCC2)CC1	-2.2	1.6	-10.1	3.7
COCCn1c(=NC(=O)CSCC(=O)Nc2cc(C)on2)sc2cc(C(=O)OC)ccc21	-5.6	x	15.7	11.6
COc1ccccc1-c1nnc(NC(C)=O)s1	78.5*	-2.2	13.7	-10.4
Clc1ccc(-c2nnc(-c3ccco3)o2)cc1	49.9*	-4.7	35.3	-11.9
CCn1c(-c2ccc(N(C)C)cc2)nc2ccccc21	87.7*	49.5*	19.4	-37.3
COC(=O)c1ccccc1NC(=O)C12CCC(C)(C(=O)O1)C2(C)C (stereo unspecified)	-15.9	-1.5	-11.3	10.4
Cc1nc2ccccn2c1-c1csc(NCc2ccco2)n1	14.5	31.5*	6.1	9.6
O=C(Nc1nccs1)c1ccc(COc2ccccc2Br)o1	20.7	2.6	60.2*	-7.4
O=C(NCCc1ccccc1)c1noc2c1CCCCC2	47.9	0.4	59.8*	-27.8
CC1Cc2ccccc2N1C(=O)Cn1c(=O)oc2cc(S(=O)(=O)N3CCCCC3)ccc21 (stereo unspecified)	-17.9	6.7	1.0	14.1
NC(=O)c1ccsc1NC(=O)C1CCCCC1	10.8	-1.8	20.0	14.3
CSc1ccc(/C=N/n2nnnc2N)cc1	51.3*	3.8	25.2	8.6
SMILES	RORA act	Jurkat viability	SF1 activator	HEK293 NFkB inh
CCCCn1nnc(NC(=O)c2cc3ccccc3o2)n1	15.4	-1.2	31.1	-6.4
O=C(CN(CCc1ccccc1)C(=O)CNS(=O)(=O)c1ccc(F)cc1)NCC1CCCO1 (stereo unspecified)	15.0	-9.1	-9.8	8.3
Cc1noc(C)c1CSc1nc2ccccc2c(=O)n1-c1ccccc1	46.0	88.6*	-11.8	31.7
COC(=O)c1cc2ccsc2n1CC(=O)Nc1cc(Cl)ccc1OC	13.1	86.0*	-3.6	12.1
Nc1ccc2oc(-c3ccccn3)nc2c1	22.7	x	36.0	-7.1
Cc1ccc(OCC(O)CN2C(=O)NC(C)(C)C2=O)cc1C (stereo unspecified)	-4.3	-1.3	2.3	2.0
COC(=O)Cn1cnc2c(nnn2-c2cccc(Cl)c2)c1=O	-13.8	7.9	7.1	10.7
COc1ccccc1-c1nnc2sc(-c3ccc(N(C)C)cc3)nn12	-56.8	99.2*	-63.8	55.1*
CCN(CC)C(=O)c1cc(-c2ccc(Br)cc2)on1	17.5	6.8	55.8*	-15.9
N#CC1=C(N)N2C(=C(C#N)C13CCCCC3)SC1CCCCC12O (stereo unspecified)	-23.3	13.6	7.8	9.6

Screening data deposited in PubChem BioAssay by The Scripps Research Institute Molecular Screening Center.
